Laboratory results as given in ChEMBL document CHEMBL1141604, “Benzenesulfonamide indole inhibitors of cytosolic phospholipase A2alpha: optimization of in vitro potency and rat pharmacokinetics for oral efficacy” (Bioorg Med Chem, 2008).

How the values were obtained:
[1] = Clearance in Sprague-Dawley rat at 2 mg/kg, iv; assay type: ADME, organism-based; parameters: dose 2 mg/kg, route intravenous; details: in vivo
Summary of the method: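 Male Sprague-Dawley rats, 200–300 g, n = 3, given a single 2 mg/kg tail-vein bolus in 50% PEG-400/50% DMSO. Blood drawn via jugular cannula over 24 h and plasma acidified with HCl. Plasma levels measured by LC/MS/MS after acetonitrile precipitation with internal standard; quantitation limit 5 ng/mL. Clearance from non-compartmental analysis.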

[2] = Inhibition of cPLA2-alpha in Sprague-Dawley rat whole blood assay in presence of A23187; assay type: tissue-based
Summary of the method: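 Heparinized blood from male Sprague-Dawley rats, taken by cardiac puncture. Preincubated 15 min at 37 °C with compound in DMSO, then stimulated 10 min at 37 °C with 5 µM A23187 (final). Stopped with 20 mM EDTA; plasma precipitated with cold methanol at −80 °C. TXB2 measured by immunoassay; IC50 values averaged from at least two independent runs.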

[3] = Inhibition of human cPLA2-alpha assessed as cleavage of 7-hydroxycoumarinyl-gamma-linolenate
Summary of the method: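 Substrate 90 µM GLU with 120 µM DTPC. Compounds in DMSO tested in duplicate. Fluorescence (ex 355/em 460 nm) read every 4 min for 84 min; inhibition from slope. IC50 averaged from at least two independent runs.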

[4] = Oral bioavailability in Sprague-Dawley rat at 25 mg/kg administered through MC/TW formulation; assay type: ADME, organism-based; details: in vivo
Summary of the method: (§1)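 Overnight-fasted male Sprague-Dawley rats (n = 3) gavaged in MC/TW or Phosal vehicle; compound at 37.5 mg/mL, diluted with water, dosed at 4 mL/kg. Jugular blood taken over 24 h; plasma analysed by LC/MS/MS. F calculated as the dose-normalized oral/iv AUC ratio, iv reference 2 mg/kg.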

[5] = Oral bioavailability in Sprague-Dawley rat at 25 mg/kg administered through Phosal formulation; assay type: ADME, organism-based; details: in vivo; summary of the method: as §1
[6] = Clearance in Beagle dog at 2 mg/kg, iv; assay type: ADME, organism-based, Canis lupus familiaris; parameters: dose 2 mg/kg, route intravenous; details: in vivo
Summary of the method: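 Male Beagle dogs, 8.5–13.0 kg, n = 3, fasted overnight, given 2 mg/kg iv in 20% DMSO/80% PEG-200. Saphenous blood sampled over 24 h and plasma acidified to about pH 4. Analysed by LC/MS/MS with internal standard. Clearance by non-compartmental methods.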

[7] = Oral bioavailability in Beagle dog at 50 mg/kg administered through MC/TW formulation; assay type: ADME, organism-based, Canis lupus familiaris; details: in vivo
Summary of the method: (§2)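 Fasted male Beagle dogs (n = 3) dosed orally in MC/TW or Phosal formulation, volume 4 or 6 mL/kg. Saphenous plasma collected over 24 h and measured by LC/MS/MS. F calculated as the dose-normalized oral/iv AUC ratio against 2 mg/kg iv.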

[8] = Oral bioavailability in Beagle dog at 50 mg/kg administered through Phosal formulation; assay type: ADME, organism-based, Canis lupus familiaris; details: in vivo; summary of the method: as §2
[9] = Oral bioavailability in Sprague-Dawley rat at 10 mg/kg administered through Phosal formulation; assay type: ADME, organism-based; details: in vivo
[10] = Oral bioavailability in Sprague-Dawley rat at 5 mg/kg administered through MC/TW formulation; assay type: ADME, organism-based; details: in vivo; summary of the method: as §1

| clearance [1] [mL/min/kg] | IC50 [2] [nM] | IC50 [3] [nM] | bioavailability [4] [%] | bioavailability [5] [%] | clearance [6] [mL/min/kg] | bioavailability [7] [%] | bioavailability [8] [%] | bioavailability [9] [%] | bioavailability [10] [%] | SMILES |
| --- | --- | --- | --- | --- | --- | --- | --- | --- | --- | --- |
| 73 | 1000 | 3000 |  |  |  |  |  |  |  | O=C(O)c1ccc(OCCc2c(CCNS(=O)(=O)c3ccccc3)n(C(c3ccccc3)c3ccccc3)c3ccc(Cl)cc23)cc1 |
| 6.1 | 95 | 100 | 6 |  |  |  |  |  |  | Cc1cccc(C)c1S(=O)(=O)NCCc1c(CCOc2ccc(C(=O)O)cc2)c2cc(Cl)ccc2n1C(c1ccccc1)c1ccccc1 |
| 9.4 | 200 | 100 | 13.7 |  |  |  |  |  |  | O=C(O)c1ccc(CCCc2c(CCNS(=O)(=O)c3ccccc3Cl)n(C(c3ccccc3)c3ccccc3)c3ccc(Cl)cc23)cc1 |
| 6.5 | 120 | 100 | 1.9 |  |  |  |  |  |  | O=C(O)c1ccc(CCCc2c(CCNS(=O)(=O)c3ccccc3Br)n(C(c3ccccc3)c3ccccc3)c3ccc(Cl)cc23)cc1 |
| 28 | 150 | 600 | 6 |  |  |  |  |  |  | O=C(O)c1ccc(OCCc2c(CCNS(=O)(=O)c3ccccc3F)n(C(c3ccccc3)c3ccccc3)c3ccc(Cl)cc23)cc1 |
|  | 160 |  | 6 |  |  |  |  |  |  | O=C(O)c1ccc(OCCc2c(CCNS(=O)(=O)Cc3ccc(Cl)c(Cl)c3)n(C(c3ccccc3)c3ccccc3)c3ccc(Cl)cc23)cc1 [ECOPLADIB] |
|  | 70 | 40 | 1 | 6 |  |  |  |  |  | O=C(O)c1ccc(CCCc2c(CCNS(=O)(=O)Cc3ccc(Cl)c(Cl)c3)n(C(c3ccccc3)c3ccccc3)c3ccc(Cl)cc23)cc1 [EFIPLADIB] |
| 61 | 160 | 340 |  |  |  |  |  |  |  | Cc1ccccc1S(=O)(=O)NCCc1c(CCOc2ccc(C(=O)O)cc2)c2cc(Cl)ccc2n1C(c1ccccc1)c1ccccc1 |
| 15.3 | 150 | 180 | 3 |  |  |  |  |  |  | O=C(O)c1ccc(OCCc2c(CCNS(=O)(=O)c3c(F)cccc3C(F)(F)F)n(C(c3ccccc3)c3ccccc3)c3ccc(Cl)cc23)cc1 |
| 3.1 | 320 | 520 | < 0.2 |  |  |  |  |  |  | O=C(O)c1ccc(OCCc2c(CCNS(=O)(=O)c3ccccc3Br)n(C(c3ccccc3)c3ccccc3)c3ccc(Cl)cc23)cc1 |
| 5.2 | 200 | 100 | 4.6 |  |  |  |  |  |  | O=C(O)c1ccc(CCCc2c(CCNS(=O)(=O)c3ccccc3OC(F)(F)F)n(C(c3ccccc3)c3ccccc3)c3ccc(Cl)cc23)cc1 |
| 4.5 | 150 | 110 | < 0.1 |  |  |  |  |  |  | O=C(O)c1ccc(OCCc2c(CCNS(=O)(=O)c3ccccc3-c3ccccc3)n(C(c3ccccc3)c3ccccc3)c3ccc(Cl)cc23)cc1 |
|  | 600 | 570 |  |  |  |  |  |  |  | O=C(O)c1ccc(OCCc2c(CCNS(=O)(=O)c3cccc(-c4ccccc4)c3)n(C(c3ccccc3)c3ccccc3)c3ccc(Cl)cc23)cc1 |
|  | 120 | 110 | 3.9 |  |  |  |  |  |  | O=C(O)c1ccc(OCCc2c(CCNS(=O)(=O)Cc3ccccc3)n(C(c3ccccc3)c3ccccc3)c3ccc(Cl)cc23)cc1 |
| 18.6 | 60 | 180 | < 0.1 |  |  |  |  |  |  | COc1ccccc1S(=O)(=O)NCCc1c(CCOc2ccc(C(=O)O)cc2)c2cc(Cl)ccc2n1C(c1ccccc1)c1ccccc1 |
| 8.5 | 100 | 60 | 3.8 |  |  |  |  |  |  | O=C(O)c1ccc(CCCc2c(CCNS(=O)(=O)c3c(Cl)cccc3Cl)n(C(c3ccccc3)c3ccccc3)c3ccc(Cl)cc23)cc1 |
| 10.5 | 75 | 47 | 1.3 |  |  |  |  |  |  | Cc1cccc(C)c1S(=O)(=O)NCCc1c(CCCc2ccc(C(=O)O)cc2)c2cc(Cl)ccc2n1C(c1ccccc1)c1ccccc1 |
| 8.8 | 220 | 190 | 4 |  |  |  |  |  |  | O=C(O)c1ccc(CCCc2c(CCNS(=O)(=O)c3ccccc3F)n(C(c3ccccc3)c3ccccc3)c3ccc(Cl)cc23)cc1 |
| 4 | 30 | 14 | 1 | 3.5 | 0.6 | 0.08 | 1.5 |  |  | Cc1cccc(C)c1CS(=O)(=O)NCCc1c(CCCc2ccc(C(=O)O)cc2)c2cc(Cl)ccc2n1C(c1ccccc1)c1ccccc1 |
| 10.7 | 200 | 100 | 7.8 |  |  |  |  |  |  | COc1ccccc1S(=O)(=O)NCCc1c(CCCc2ccc(C(=O)O)cc2)c2cc(Cl)ccc2n1C(c1ccccc1)c1ccccc1 |
| 2.3 | 60 | 40 | 0.4 |  |  |  |  |  |  | O=C(O)c1ccc(CCCc2c(CCNS(=O)(=O)c3ccccc3-c3ccccc3)n(C(c3ccccc3)c3ccccc3)c3ccc(Cl)cc23)cc1 |
| 16.3 | 210 | 260 | 2.9 |  |  |  |  |  |  | O=C(O)c1ccc(OCCc2c(CCNS(=O)(=O)c3c(Cl)cccc3Cl)n(C(c3ccccc3)c3ccccc3)c3ccc(Cl)cc23)cc1 |
| 13 | 80 | 40 |  |  |  |  |  | 7.2 | 3.8 | O=C(O)c1ccc(CCCc2c(CCNS(=O)(=O)Cc3ccccc3)n(C(c3ccccc3)c3ccccc3)c3ccc(Cl)cc23)cc1 |
| 10.3 | 95 | 90 | 8.6 |  |  |  |  |  |  | Cc1ccccc1S(=O)(=O)NCCc1c(CCCc2ccc(C(=O)O)cc2)c2cc(Cl)ccc2n1C(c1ccccc1)c1ccccc1 |
| 12.4 | 360 | 350 | 15.4 |  |  |  |  |  |  | O=C(O)c1ccc(OCCc2c(CCNS(=O)(=O)c3ccccc3OC(F)(F)F)n(C(c3ccccc3)c3ccccc3)c3ccc(Cl)cc23)cc1 |
| 31 | 550 | 400 | 39 |  |  |  |  |  |  | O=C(O)c1ccc(OCCc2c(CCNS(=O)(=O)c3ccccc3Cl)n(C(c3ccccc3)c3ccccc3)c3ccc(Cl)cc23)cc1 |
|  | 220 | 180 |  |  |  |  |  |  |  | O=C(O)c1ccc(CCCc2c(CCNS(=O)(=O)c3cccc(-c4ccccc4)c3)n(C(c3ccccc3)c3ccccc3)c3ccc(Cl)cc23)cc1 |
